# Assay results published in PubChem BioAssay AID588749 (Vanderbilt Specialized Chemistry Center, 2011).
# pEC50: −log10 of the molar value. Active and inactive are the calls of the source.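 The calls were made as follows: active = a clear dose-dependent calcium response in rat M1 cells, with a fitted half-maximal potency; inactive = the rest.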
# Target: Muscarinic acetylcholine receptor M1 (Rattus norvegicus) (UniProt P08482)
# Assay: potentiation of ACh at rat M1 – CHO cells, calcium fluorescence, counter-screen for M4 PAM project, dose response (AID 588749)
# Conditions: Fluo-4 calcium fluorescence
# Method in brief: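 material = rat M1 CHO cells | reagent = ACh at EC20 then EC80 | incubation = 144 s compound pre-incubation, 37 °C | technique = Fluo-4 calcium fluorescence | read-out = % max ACh response and EC50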
# Sequence of Muscarinic acetylcholine receptor M1 (Rattus norvegicus) (P08482 whole entry, looked up): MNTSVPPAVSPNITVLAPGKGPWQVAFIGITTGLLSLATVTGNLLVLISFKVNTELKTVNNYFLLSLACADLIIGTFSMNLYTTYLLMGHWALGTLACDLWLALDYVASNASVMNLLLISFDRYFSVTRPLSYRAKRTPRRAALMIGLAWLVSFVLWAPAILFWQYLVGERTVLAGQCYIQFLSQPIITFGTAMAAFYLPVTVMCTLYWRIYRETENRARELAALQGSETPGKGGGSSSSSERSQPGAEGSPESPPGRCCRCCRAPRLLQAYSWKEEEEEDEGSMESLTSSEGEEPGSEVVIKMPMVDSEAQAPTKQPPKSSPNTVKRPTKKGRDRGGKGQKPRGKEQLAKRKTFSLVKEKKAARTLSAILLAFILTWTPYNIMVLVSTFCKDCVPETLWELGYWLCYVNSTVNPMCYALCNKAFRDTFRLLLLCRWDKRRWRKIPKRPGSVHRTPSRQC
smiles,measurement,setting,value
Cc1nc2sc(C(=O)NCc3ccncn3)c(N)c2c(C)c1Cl,percent of ACh max response,at 30 µM (top of the series),inactive
Cc1nc2sc(C(=O)NCc3ccccc3)c(N)c2c(C)c1Cl,percent of ACh max response,at 37.4 µM (top of the series),inactive
Cc1nc2sc(C(=O)NCc3ccc4c(c3)OCO4)c(N)c2c(C)c1Cl,percent of ACh max response,at 36.8 µM (top of the series),inactive
Cc1nc2sc(C(=O)NCc3nccs3)c(N)c2c(C)c1Cl,percent of ACh max response,at 30 µM (top of the series),inactive
Cc1nc2sc(C(=O)NCc3cccnc3)c(N)c2c(C)c1Cl,percent of ACh max response,at 45.3 µM (top of the series),inactive
Cc1nc2sc(C(=O)NCc3cccc(F)c3F)c(N)c2c(C)c1Cl,percent of ACh max response,at 30 µM (top of the series),inactive
Cc1nc2sc(C(=O)NCCc3ccncc3)c(N)c2c(C)c1Cl,percent of ACh max response,at 30 µM (top of the series),inactive
Cc1nc2sc(C(=O)NC3CC3)c(N)c2c(C)c1Cl,pEC50,,6.03
Cc1nc2sc(C(=O)NCc3ccncc3)c(N)c2c(C)c1Cl,percent of ACh max response,at 45.3 µM (top of the series),inactive
